Measurements reported in ChEMBL document CHEMBL4043080 (J Med Chem, 2017).
Calls of active or inactive are those of the source. No cut-off for these calls is given here.

What was measured:
[1] = target: Rhodopsin kinase GRK1 (Bos taurus, UniProt P28327); assay: Inhibition of bovine GRK1 (1 to 535 residues) after 5 mins after 5 mins in presence of ATP by phosphorimaging assay
[2] = Inhibition of mouse PKA using CREBtide as substrate after 30 mins in presence of ATP by ADP-Glo kinase assay
Procedure, shortened: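 Mouse PKA catalytic subunit activity by ADP-Glo luminescence per kit protocol; inhibition curves fitted to obtain values.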

[3] = target: G protein-coupled receptor kinase 5 (Bos taurus, UniProt P43249); assay: Inhibition of bovine GRK5 after 5 mins after 5 mins in presence of ATP by phosphorimaging assay
[4] = test system: Liver; assay: Half life in CD-1 mouse liver microsomes at 1 uM measured up to 60 mins in presence of NADPH by LC-MS/MS analysis; type: ADME, microsome; conditions: 1 h
[5] = Plasma concentration in CD-1 mouse at 10 mg/kg, ip after 4 hrs administered as single dose by LC-MS/MS analysis; type: ADME, organism-based
Procedure, shortened: (§1)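 Female CD-1 mice given a single ip dose of 10 mg/kg in 15% DMSO/15% PEG-400/70% PBS (v/v); blood sampled at 0.5, 2, 4 and 7 h, centrifuged, plasma frozen at −80 °C; drug quantified by positive-ion MRM LC–MS/MS; parameters by noncompartmental analysis.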

[6] = Plasma concentration in CD-1 mouse at 10 mg/kg, ip after 7 hrs administered as single dose by LC-MS/MS analysis; type: ADME, organism-based; procedure, shortened: as §1
[7] = test system: Mus musculus; assay: AUC (0 to 7 hrs) in CD-1 mouse at 10 mg/kg, ip administered as single dose by LC-MS/MS analysis; type: ADME, organism-based; parameters: time < 7 hr, dose 10 mg/kg, route intraperitoneal; conditions: in vivo; procedure, shortened: as §1
[8] = target: T1, Beta-adrenergic receptor kinase 1 (Mus musculus) (UniProt Q99MK8); assay: Inhibition of GRK2 in isoproterenol-stimulated C57/BL6 mouse cardiomyocytes assessed as increase in contractility by measuring cell shortening at 1 uM pretreated for 10 mins followed by beta-AR agonist isoproterenol addition for 2 mins
T1 sequence (whole entry): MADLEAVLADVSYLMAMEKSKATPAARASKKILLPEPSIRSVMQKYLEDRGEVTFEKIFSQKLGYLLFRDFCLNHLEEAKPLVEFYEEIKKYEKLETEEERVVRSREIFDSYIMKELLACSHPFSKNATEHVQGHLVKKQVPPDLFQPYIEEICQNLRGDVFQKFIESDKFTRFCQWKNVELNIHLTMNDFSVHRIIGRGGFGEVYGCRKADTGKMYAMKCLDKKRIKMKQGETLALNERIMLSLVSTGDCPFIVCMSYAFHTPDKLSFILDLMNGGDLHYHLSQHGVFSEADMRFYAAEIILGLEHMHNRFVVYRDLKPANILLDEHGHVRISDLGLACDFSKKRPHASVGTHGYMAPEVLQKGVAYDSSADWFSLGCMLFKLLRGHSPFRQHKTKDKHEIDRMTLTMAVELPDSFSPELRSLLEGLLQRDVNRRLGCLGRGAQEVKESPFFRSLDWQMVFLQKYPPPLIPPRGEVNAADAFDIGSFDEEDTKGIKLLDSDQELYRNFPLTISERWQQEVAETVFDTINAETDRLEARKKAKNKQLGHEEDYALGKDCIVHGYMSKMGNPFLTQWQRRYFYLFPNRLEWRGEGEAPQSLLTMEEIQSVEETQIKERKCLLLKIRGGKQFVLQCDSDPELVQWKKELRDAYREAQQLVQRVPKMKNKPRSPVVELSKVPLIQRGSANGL

[9] = target: T1, Beta-adrenergic receptor kinase 1 (Mus musculus); assay: Inhibition of GRK2 in isoproterenol-stimulated C57/BL6 mouse cardiomyocytes assessed as increase in contractility by measuring cell shortening at 0.5 uM pretreated for 10 mins followed by beta-AR agonist isoproterenol addition for 2 mins
[10] = target: T1, Beta-adrenergic receptor kinase 1 (Mus musculus); assay: Inhibition of GRK2 in isoproterenol-stimulated C57/BL6 mouse cardiomyocytes assessed as increase in contractility by measuring cell shortening at 0.1 uM pretreated for 10 mins followed by beta-AR agonist isoproterenol addition for 2 mins
[11] = target: T1, Beta-adrenergic receptor kinase 1 (Mus musculus); conditions: C57/BL6

G protein-coupled receptor kinase 5, sequence (P43249 whole entry): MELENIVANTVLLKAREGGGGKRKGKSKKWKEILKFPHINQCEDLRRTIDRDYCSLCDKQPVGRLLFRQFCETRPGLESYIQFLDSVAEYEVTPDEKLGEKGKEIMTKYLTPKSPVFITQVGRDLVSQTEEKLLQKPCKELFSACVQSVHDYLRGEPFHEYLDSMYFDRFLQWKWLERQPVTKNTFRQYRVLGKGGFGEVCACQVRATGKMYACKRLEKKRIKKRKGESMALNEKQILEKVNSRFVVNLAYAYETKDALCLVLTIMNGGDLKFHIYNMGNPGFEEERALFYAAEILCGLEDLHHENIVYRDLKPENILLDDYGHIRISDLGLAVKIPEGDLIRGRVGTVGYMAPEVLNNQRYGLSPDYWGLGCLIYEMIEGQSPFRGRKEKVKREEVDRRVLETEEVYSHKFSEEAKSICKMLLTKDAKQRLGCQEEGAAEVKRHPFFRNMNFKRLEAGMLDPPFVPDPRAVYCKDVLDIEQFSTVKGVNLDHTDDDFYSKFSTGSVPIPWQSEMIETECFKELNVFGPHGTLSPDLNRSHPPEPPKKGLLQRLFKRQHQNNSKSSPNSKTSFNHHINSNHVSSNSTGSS
Rhodopsin kinase GRK1, sequence (P28327 whole entry, the tested form may be a part): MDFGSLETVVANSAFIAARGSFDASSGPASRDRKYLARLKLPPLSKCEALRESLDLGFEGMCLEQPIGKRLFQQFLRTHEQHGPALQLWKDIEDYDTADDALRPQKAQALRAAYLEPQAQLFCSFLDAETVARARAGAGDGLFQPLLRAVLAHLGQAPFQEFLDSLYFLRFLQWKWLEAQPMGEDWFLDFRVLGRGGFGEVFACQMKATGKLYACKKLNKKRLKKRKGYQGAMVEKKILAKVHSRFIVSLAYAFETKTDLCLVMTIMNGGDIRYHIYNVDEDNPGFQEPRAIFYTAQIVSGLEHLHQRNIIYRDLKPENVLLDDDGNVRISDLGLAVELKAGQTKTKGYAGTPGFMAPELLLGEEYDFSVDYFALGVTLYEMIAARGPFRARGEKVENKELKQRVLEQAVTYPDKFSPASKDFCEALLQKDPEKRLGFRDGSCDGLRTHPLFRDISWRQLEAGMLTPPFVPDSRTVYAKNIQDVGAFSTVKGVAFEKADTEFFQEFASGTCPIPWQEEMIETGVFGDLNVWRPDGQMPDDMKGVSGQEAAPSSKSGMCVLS

Row | Compound | IC50 [2] [µM] | IC50 [1] [µM] | IC50 [3] [µM] | other results
1 | COc1cccc(OC)c1CNC(=O)c1cc([C@@H]2CCNC[C@H]2COc2ccc3c(c2)OCO3)ccc1F | > 100 | 32 | 38.4 | t1/2 [4]: 24.9 min
2 | O=C(Cc1cc([C@@H]2CCNC[C@H]2COc2ccc3c(c2)OCO3)ccc1F)NCc1ccccn1 | 48.2 | 60 | > 100 | –
3 | O=C(NCc1cccnc1)c1cc([C@@H]2CCNC[C@H]2COc2ccc3c(c2)OCO3)ccc1F | > 100 | > 100 | 76.3 | –
4 | O=C(NCc1ncc[nH]1)c1cc([C@@H]2CCNC[C@H]2COc2ccc3c(c2)OCO3)ccc1F | > 100 | > 100 | 14.8 | –
5 | Cn1c(CNc2cccc(C(=O)NCc3ccccc3C(F)(F)F)c2)nnc1-c1ccncc1 | – | 52.1 | 9.2 | concentration at 4 h [5]: 5 nM; concentration at 7 h [6]: 6 nM; AUC [7]: 1.9 µM·h
6 | CC1=C(C(=O)Nc2ccc3[nH]ncc3c2)C(c2ccc(F)cc2)NC(=O)N1 (centres undefined) [GSK-180736A] | – | > 100 | – | inhibition [8]: Active; t1/2 [4]: 20.6 min
7 | O=C(NCCc1c(F)cccc1F)c1cc([C@@H]2CCNC[C@H]2COc2ccc3c(c2)OCO3)ccc1F | > 100 | > 100 | 10.2 | –
8 | Fc1ccc([C@@H]2CCNC[C@H]2COc2ccc3c(c2)OCO3)cc1 [PAROXETINE] | > 100 | > 100 | > 100 | t1/2 [4]: 24.3 min
9 | Cc1cccc(C)c1CNC(=O)c1cc([C@@H]2CCNC[C@H]2COc2ccc3c(c2)OCO3)ccc1F | > 100 | 24.5 | 42.3 | t1/2 [4]: 45.9 min
10 | CNC(=O)c1cc([C@@H]2CCNC[C@H]2COc2ccc3c(c2)OCO3)ccc1F | > 100 | > 100 | > 100 | –
11 | O=C(NCCc1cn[nH]c1)c1cc([C@@H]2CCNC[C@H]2COc2ccc3c(c2)OCO3)ccc1F | > 100 | > 100 | > 100 | –
12 | O=C(NCc1c(Cl)cccc1Cl)c1cc([C@@H]2CCNC[C@H]2COc2ccc3c(c2)OCO3)ccc1F | > 100 | 25.8 | 33.2 | t1/2 [4]: 36.4 min
13 | COc1ccccc1CNC(=O)Cc1cc([C@@H]2CCNC[C@H]2COc2ccc3c(c2)OCO3)ccc1F | 25.8 | > 100 | > 100 | –
14 | O=C(NCc1ccccc1C(F)(F)F)c1cc([C@@H]2CCNC[C@H]2COc2ccc3c(c2)OCO3)ccc1F | > 100 | > 100 | 75.7 | –
15 | O=C(NCc1ccccn1)c1cc([C@@H]2CCNC[C@H]2COc2ccc3c(c2)OCO3)ccc1F | > 100 | > 100 | 17.1 | inhibition [8]: inactive; inhibition [9]: inactive; t1/2 [4]: 3.15 min
16 | CCCn1c(CNc2cccc(C(=O)NCc3c(F)cccc3F)c2)nnc1-c1ccncn1 | – | 9.1 | 2.2 | –
17 | O=C(NCc1ccccc1)c1cc([C@@H]2CCNC[C@H]2COc2ccc3c(c2)OCO3)ccc1F | > 100 | > 100 | 84.3 | –
18 | O=C(NCc1c(F)cccc1F)c1cc([C@@H]2CCNC[C@H]2COc2ccc3c(c2)OCO3)ccc1F | > 100 | > 100 | 37.2 | –
19 | Cc1cc(CNC(=O)c2cc([C@@H]3CCNC[C@H]3COc3ccc4c(c3)OCO4)ccc2F)n[nH]1 | > 100 | 86.5 | 4 | t1/2 [4]: 10.3 min
20 | O=C(NCc1ccn[nH]1)c1cc([C@@H]2CCNC[C@H]2COc2ccc3c(c2)OCO3)ccc1F | > 100 | – | – | inhibition [10]: Active; concentration at 4 h [5]: 270 nM; concentration at 7 h [6]: 43 nM; MEC [11]: 0.1 µM

More lines, main results first:

Row | IC50 [2] [µM] | Compound | IC50 [1] [µM] | IC50 [3] [µM] | other results
21 | > 100 | O=C(NCCc1ccccn1)c1cc([C@@H]2CCNC[C@H]2COc2ccc3c(c2)OCO3)ccc1F | > 100 | > 100 | –
22 | > 100 | O=C(NCCc1cccnc1)c1cc([C@@H]2CCNC[C@H]2COc2ccc3c(c2)OCO3)ccc1F | > 100 | > 100 | –
23 | > 100 | Cn1ccc(CNC(=O)c2cc([C@@H]3CCNC[C@H]3COc3ccc4c(c3)OCO4)ccc2F)n1 | > 100 | > 100 | –
24 | > 100 | O=C(NCCc1ccccc1)c1cc([C@@H]2CCNC[C@H]2COc2ccc3c(c2)OCO3)ccc1F | > 100 | > 100 | –
25 | > 100 | O=C(Cc1cc([C@@H]2CCNC[C@H]2COc2ccc3c(c2)OCO3)ccc1F)NCCc1ccccn1 | > 100 | > 100 | –
26 | > 100 | COc1ccccc1CNC(=O)c1cc([C@@H]2CCNC[C@H]2COc2ccc3c(c2)OCO3)ccc1F | > 100 | > 100 | –
27 | > 100 | COc1cccc(OC)c1CNC(=O)c1cc(C2NC(=O)NC(C)=C2C(=O)Nc2ccc3[nH]ncc3c2)ccc1F (centres undefined) | > 100 | > 100 | t1/2 [4]: 3.82 min
28 | > 100 | O=C(NCc1ccncc1)c1cc([C@@H]2CCNC[C@H]2COc2ccc3c(c2)OCO3)ccc1F | > 100 | > 100 | –
29 | > 100 | O=C(NCc1cn[nH]c1)c1cc([C@@H]2CCNC[C@H]2COc2ccc3c(c2)OCO3)ccc1F | > 100 | > 100 | –
30 | > 100 | Cn1nccc1CNC(=O)c1cc([C@@H]2CCNC[C@H]2COc2ccc3c(c2)OCO3)ccc1F | > 100 | > 100 | –
31 | > 100 | O=C(NCCc1cc[nH]n1)c1cc([C@@H]2CCNC[C@H]2COc2ccc3c(c2)OCO3)ccc1F | > 100 | > 100 | –
32 | > 100 | O=C(NCCc1c[nH]cn1)c1cc([C@@H]2CCNC[C@H]2COc2ccc3c(c2)OCO3)ccc1F | > 100 | > 100 | –
33 | > 100 | O=C(NCCc1ccncc1)c1cc([C@@H]2CCNC[C@H]2COc2ccc3c(c2)OCO3)ccc1F | > 100 | > 100 | –
34 | > 100 | O=C(Cc1cc([C@@H]2CCNC[C@H]2COc2ccc3c(c2)OCO3)ccc1F)NCCc1cn[nH]c1 | > 100 | > 100 | –
